According to ChEMBL document CHEMBL2413060, “Synthesis, biological evaluation and molecular docking studies of some pyrimidine derivatives” (2013):

Tests used:
Type in all cases: functional
RPMI-8226 = test: Cytotoxicity against human RPMI8226 cells assessed as growth inhibition at 10 uM; details: read-out: GI
Method in brief: (§1)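 Single-dose screen on human tumour cell lines. Growth of treated cells is expressed as percent of untreated growth, plotted as a mean graph, and reported as percent growth inhibition.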

Candida albicans = test: Antifungal activity against Candida albicans ATCC 2091 assessed as diameter of inhibition zone at 1 mg/ml after 48 hrs by cup diffusion method (reference value: 22 mm); details: ATCC 2091, 48 h, read-out: DIZ
Staphylococcus aureus = test: Antibacterial activity against Staphylococcus aureus ATCC 6538P assessed as diameter of inhibition zone at 1 mg/ml after 24 hrs by cup diffusion method (reference value: 15 mm); details: read-out: DIZ
T47D [1] = test: Cytotoxicity against human T47D cells
Method in brief: (§2)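 Five-dose in vitro screen on the full sixty human tumour cell line panel. Three response parameters derived per cell line: GI50, TGI and LC50, given in μM.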

MDA-MB-435 = test: Cytotoxicity against human MDA-MB-435 cells; method in brief: as §2
Hs-578T = test: Cytotoxicity against human Hs578T cells
NCI/ADR-RES = test: Cytotoxicity against human NCI/ADR-RES cells; method in brief: as §2
DU-145 = test: Cytotoxicity against human DU145 cells
PC-3 [2] = test: Cytotoxicity against human PC3 cells; method in brief: as §2
SN12C = test: Cytotoxicity against human SN12C cells; method in brief: as §2
ACHN [3] = test: Cytotoxicity against human ACHN cells
A498 = test: Cytotoxicity against human A498 cells
786-0 = test: Cytotoxicity against human 786-0 cells
OVCAR-5 = test: Cytotoxicity against human OVCAR5 cells; method in brief: as §2
IGROV-1 = test: Cytotoxicity against human IGROV1 cells
UACC-257 = test: Cytotoxicity against human UACC257 cells
Method in brief: (§3)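 Five-dose in vitro screen across the full sixty-cell human tumour line panel. Three response parameters were derived from the dose-response data: GI50, TGI and LC50, expressed in μM/l.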

SK-MEL-28 = test: Cytotoxicity against human SK-MEL-28 cells; method in brief: as §2
Malme-3M [4] = test: Cytotoxicity against human MALME-3M cells
U-251 = test: Cytotoxicity against human U251 cells; method in brief: as §3
SNB-75 = test: Cytotoxicity against human SNB75 cells; method in brief: as §2
SNB-19 = test: Cytotoxicity against human SNB19 cells; method in brief: as §2
SF-295 = test: Cytotoxicity against human SF295 cells; method in brief: as §2
SF-268 = test: Cytotoxicity against human SF268 cells; method in brief: as §2
KM12 = test: Cytotoxicity against human KM12 cells
HCT-116 = test: Cytotoxicity against human HCT116 cells
HCT-15 = test: Cytotoxicity against human HCT15 cells
NCI-H322M = test: Cytotoxicity against human NCI-H322M cells; method in brief: as §2
NCI-H226 = test: Cytotoxicity against human NCI-H226 cells; method in brief: as §2
NCI-H23 = test: Cytotoxicity against human NCI-H23 cells; method in brief: as §2
MOLT-4 = test: Cytotoxicity against human MOLT4 cells; method in brief: as §2
HL-60(TB) = test: Cytotoxicity against human HL-60(TB) cells
Method in brief: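 Run in the sixty human tumour cell line panel. The primary screen reports percent growth of treated cells, expressed as percentage growth inhibition. Compounds meeting the threshold inhibition criteria go on to the full-panel 5-dose assay, which gives three response parameters (GI50, TGI, LC50) in μM.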

K562 = test: Cytotoxicity against human K562 cells
T47D [5] = test: Cytotoxicity against human T47D cells assessed as growth inhibition at 10 uM; details: read-out: GI; method in brief: as §1
BT-549 = test: Cytotoxicity against human BT549 cells assessed as growth inhibition at 10 uM; details: read-out: GI
PC-3 [6] = test: Cytotoxicity against human PC3 cells assessed as growth inhibition at 10 uM; details: read-out: GI; method in brief: as §1
MCF7 = test: Cytotoxicity against human MCF7 cells assessed as growth inhibition at 10 uM; details: read-out: GI; method in brief: as §1
RXF 393 = test: Cytotoxicity against human RXF393 cells assessed as growth inhibition at 10 uM; details: read-out: GI; method in brief: as §1
CAKI-1 = test: Cytotoxicity against human Caki1 cells assessed as growth inhibition at 10 uM; details: read-out: GI
ACHN [7] = test: Cytotoxicity against human ACHN cells assessed as growth inhibition at 10 uM; details: read-out: GI
SK-OV-3 = test: Cytotoxicity against human SKOV3 cells assessed as growth inhibition at 10 uM; details: read-out: GI; method in brief: as §1
Malme-3M [8] = test: Cytotoxicity against human MALME-3M cells assessed as growth inhibition at 10 uM; details: read-out: GI
NCI-H522 = test: Cytotoxicity against human NCI-H522 cells assessed as growth inhibition at 10 uM; details: read-out: GI; method in brief: as §1
HOP-92 = test: Cytotoxicity against human HOP92 cells assessed as growth inhibition at 10 uM; details: read-out: GI
[9] = read-out: LC50 (the source's name)

Question: Which results are given for `N#Cc1c(-c2ccccc2)nc(SCC2CO2)nc1N1CCOCC1` (stereo unspecified)?
Answer: inhibition of growth at 10 µM (RPMI-8226): 52.1%; zone of inhibition at 1000 µg/mL (Candida albicans): 22 mm; zone of inhibition at 1000 µg/mL (Staphylococcus aureus): 15 mm; GI50 (T47D [1]): 3.59 µM; TGI (T47D [1]): 22.5 µM; CC50 (T47D [1]; [9]): > 100 µM; GI50 (MDA-MB-435): 6.71 µM; TGI (MDA-MB-435): > 100 µM; CC50 (MDA-MB-435; [9]): > 100 µM; GI50 (Hs-578T): 1150 nM; TGI (Hs-578T): 6.09 µM; CC50 (Hs-578T; [9]): > 100 µM; GI50 (NCI/ADR-RES): 11.8 µM; TGI (NCI/ADR-RES): > 100 µM; CC50 (NCI/ADR-RES; [9]): > 100 µM; GI50 (DU-145): 13.4 µM; TGI (DU-145): > 100 µM; CC50 (DU-145; [9]): > 100 µM; GI50 (PC-3 [2]): 22.1 µM; TGI (PC-3 [2]): > 100 µM; CC50 (PC-3 [2]; [9]): > 100 µM; GI50 (SN12C): 16.4 µM; TGI (SN12C): > 100 µM; CC50 (SN12C; [9]): > 100 µM; GI50 (ACHN [3]): 3.23 µM; TGI (ACHN [3]): > 100 µM; CC50 (ACHN [3]; [9]): > 100 µM; GI50 (A498): 1060 nM; TGI (A498): 5.28 µM; CC50 (A498; [9]): > 100 µM; GI50 (786-0): 2700 nM; TGI (786-0): 21.3 µM; CC50 (786-0; [9]): > 100 µM; GI50 (OVCAR-5): 1700 nM; TGI (OVCAR-5): > 100 µM; CC50 (OVCAR-5; [9]): > 100 µM; GI50 (IGROV-1): 1790 nM; TGI (IGROV-1): 23.3 µM; CC50 (IGROV-1; [9]): > 100 µM; GI50 (UACC-257): 50.7 µM; TGI (UACC-257): > 100 µM; CC50 (UACC-257; [9]): > 100 µM; GI50 (SK-MEL-28): 5.45 µM; TGI (SK-MEL-28): 98.3 µM; CC50 (SK-MEL-28; [9]): > 100 µM; GI50 (Malme-3M [4]): 2560 nM; TGI (Malme-3M [4]): > 100 µM; CC50 (Malme-3M [4]; [9]): > 100 µM; GI50 (U-251): 22.1 µM; TGI (U-251): > 100 µM; CC50 (U-251; [9]): > 100 µM; GI50 (SNB-75): 2150 nM; TGI (SNB-75): 68.2 µM; CC50 (SNB-75; [9]): > 100 µM; GI50 (SNB-19): 84.5 µM; TGI (SNB-19): > 100 µM; CC50 (SNB-19; [9]): > 100 µM; GI50 (SF-295): 1460 nM; TGI (SF-295): 20.4 µM; CC50 (SF-295; [9]): > 100 µM; GI50 (SF-268): 13 µM; TGI (SF-268): > 100 µM; CC50 (SF-268; [9]): > 100 µM; GI50 (KM12): 27.1 µM; TGI (KM12): > 100 µM; CC50 (KM12; [9]): > 100 µM; GI50 (HCT-116): 18.4 µM; TGI (HCT-116): > 100 µM; CC50 (HCT-116; [9]): > 100 µM; GI50 (HCT-15): 4.06 µM; TGI (HCT-15): > 100 µM; CC50 (HCT-15; [9]): > 100 µM; GI50 (NCI-H322M): 8.31 µM; TGI (NCI-H322M): > 100 µM; CC50 (NCI-H322M; [9]): > 100 µM; GI50 (NCI-H226): 10.1 µM; TGI (NCI-H226): > 100 µM; CC50 (NCI-H226; [9]): > 100 µM; GI50 (NCI-H23): 4.48 µM; TGI (NCI-H23): > 100 µM; CC50 (NCI-H23; [9]): > 100 µM; GI50 (MOLT-4): 28.9 µM; TGI (MOLT-4): > 100 µM; CC50 (MOLT-4; [9]): > 100 µM; GI50 (HL-60(TB)): 34.1 µM; TGI (HL-60(TB)): > 100 µM; CC50 (HL-60(TB); [9]): > 100 µM; GI50 (K562): > 100 µM; TGI (K562): > 100 µM; CC50 (K562; [9]): > 100 µM; inhibition of growth at 10 µM (T47D [5]): 84.6%; inhibition of growth at 10 µM (BT-549): 88.6%; inhibition of growth at 10 µM (PC-3 [6]): 63.9%; inhibition of growth at 10 µM (MCF7): 55.2%; inhibition of growth at 10 µM (RXF 393): 68.5%; inhibition of growth at 10 µM (CAKI-1): 61.4%; inhibition of growth at 10 µM (ACHN [7]): 40.8%; inhibition of growth at 10 µM (SK-OV-3): 71.9%; inhibition of growth at 10 µM (Malme-3M [8]): 74.3%; inhibition of growth at 10 µM (NCI-H522): 42.1%; inhibition of growth at 10 µM (HOP-92): 81.7%
